Test results from ChEMBL document CHEMBL1212882, “Phenolic constituents isolated from Fragaria ananassa Duch. inhibit antigen-stimulated degranulation through direct inhibition of spleen tyrosine kinase activation” (Bioorg Med Chem, 2010).
Active and inactive are the calls of the source. The calls are words filed in the database; no cut-off is given here.

Legend:
Format in all cases: cell-based
[1] = molecular target: Tyrosine-protein kinase SYK (Rattus norvegicus) (UniProt Q64725); experiment: Inhibition of spleen tyrosine kinase in rat RBL-2H3 cells assessed as inhibition of IgE-induced degranulation at 10 to 100 uM after 1 hr by beta-hexosaminidase release assay
How it was run: (§1)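 RBL-2H3 cells (2 × 10^4/well) cultured 1 h, then sensitized with anti-DNP IgE 0.45 µg/ml for 24 h. Cells were washed in Siraganian buffer A (PIPES, pH 7.2) and equilibrated in buffer B at 37 °C for 10 min. Compound was added at 37 °C for 30 min, then DNP-BSA 10 µg/ml for 10 min. Supernatant β-hexosaminidase was read with p-nitrophenyl-N-acetyl-β-D-glucosaminide at A405, corrected for direct enzyme inhibition.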

[2] = molecular target: Tyrosine-protein kinase SYK (Rattus norvegicus) (UniProt Q64725); experiment: Inhibition of spleen tyrosine kinase in rat RBL-2H3 cells assessed as inhibition of IgE-induced increase of intracellular calcium level at 50 uM after 30 mins by FLIPR assay
How it was run: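 IgE-sensitized RBL-2H3 cells (5 × 10^4/well; anti-DNP IgE 0.45 µg/ml, 24 h) were loaded with Fluo-3AM for 1 h. Cells were washed and held 30 min in loading buffer containing 50 µM compound, then stimulated with DNP-BSA 10 µg/ml. Fluorescence (ex 490/em 530 nm) was recorded on a fluorometric imaging plate reader. Means ± SEM, n = 12.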

[3] = molecular target: Tyrosine-protein kinase SYK (Rattus norvegicus) (UniProt Q64725); experiment: Inhibition of spleen tyrosine kinase in rat RBL-2H3 cells assessed as inhibition of IgE-induced upregulation of phospholipase Cgamma1 level at 50 uM after 30 mins by Western blotting
How it was run: (§2)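 IgE-sensitized RBL-2H3 cells were pretreated 30 min with 50 µM compound and stimulated with DNP-BSA. Lysates were run on SDS-PAGE and transferred to PVDF. Membranes were blocked 1 h in 5% nonfat milk, probed with primary antibody overnight at 4 °C, then HRP secondary antibody 1 h at room temperature. ECL chemiluminescence detection; three independent experiments.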

[4] = molecular target: Tyrosine-protein kinase SYK (Rattus norvegicus) (UniProt Q64725); experiment: Inhibition of spleen tyrosine kinase in rat RBL-2H3 cells assessed as inhibition of IgE-induced upregulation of phospholipase 2 level at 50 uM after 30 mins by Western blotting; how it was run: as §2
[5] = molecular target: Tyrosine-protein kinase SYK (Rattus norvegicus) (UniProt Q64725); experiment: Inhibition of spleen tyrosine kinase in rat RBL-2H3 cells assessed as inhibition of IgE-induced upregulation of Lyn level at 50 uM after 30 mins by Western blotting; how it was run: as §2
[6] = molecular target: Tyrosine-protein kinase SYK (Rattus norvegicus) (UniProt Q64725); experiment: Inhibition of spleen tyrosine kinase in rat RBL-2H3 cells assessed as inhibition of IgE-induced degranulation after 1 hr by beta-hexosaminidase release assay; how it was run: as §1
[7] = molecular target: Tyrosine-protein kinase SYK (Rattus norvegicus) (UniProt Q64725); experiment: Inhibition of spleen tyrosine kinase in rat RBL-2H3 cells assessed as inhibition of IgE-induced increase of ROS level at 50 uM after 30 mins by FLIPR assay
How it was run: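 Sensitized RBL-2H3 cells (5 × 10^4/well) took up 10 µM CM-H2DCFDA for 30 min at 37 °C and were washed twice. Cells were exposed to 50 µM compound for 30 min, then challenged with DNP-BSA 10 µg/ml. DCF fluorescence (ex 490/em 530 nm) was read on a fluorometric imaging plate reader. DPI 200 nM served as control. Means ± SEM, n = 10.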

[8] = molecular target: Tyrosine-protein kinase SYK (Rattus norvegicus) (UniProt Q64725); experiment: Inhibition of spleen tyrosine kinase in rat RBL-2H3 cells assessed as inhibition of IgE-induced upregulation of p38 level at 50 uM after 30 mins by Western blotting; how it was run: as §2
[9] = molecular target: Tyrosine-protein kinase SYK (Rattus norvegicus) (UniProt Q64725); experiment: Inhibition of spleen tyrosine kinase in rat RBL-2H3 cells assessed as inhibition of IgE-induced upregulation of cPLA2 level at 50 uM after 30 mins by Western blotting; how it was run: as §2
[10] = molecular target: Tyrosine-protein kinase SYK (Rattus norvegicus) (UniProt Q64725); experiment: Inhibition of spleen tyrosine kinase in rat RBL-2H3 cells assessed as inhibition of IgE-induced upregulation of ERK1/2 level at 50 uM after 30 mins by Western blotting; how it was run: as §2
[11] = molecular target: Tyrosine-protein kinase SYK (Rattus norvegicus) (UniProt Q64725); experiment: Inhibition of spleen tyrosine kinase in rat RBL-2H3 cells assessed as inhibition of IgE-induced upregulation of PI3K/Akt level at 50 uM after 30 mins by Western blotting; how it was run: as §2
[12] = molecular target: Tyrosine-protein kinase SYK (Rattus norvegicus) (UniProt Q64725); experiment: Inhibition of spleen tyrosine kinase in rat RBL-2H3 cells assessed as inhibition of IgE-induced upregulation of JNK level at 50 uM after 30 mins by Western blotting; how it was run: as §2

Tyrosine-protein kinase SYK (Rattus norvegicus), sequence (Q64725 whole entry, looked up): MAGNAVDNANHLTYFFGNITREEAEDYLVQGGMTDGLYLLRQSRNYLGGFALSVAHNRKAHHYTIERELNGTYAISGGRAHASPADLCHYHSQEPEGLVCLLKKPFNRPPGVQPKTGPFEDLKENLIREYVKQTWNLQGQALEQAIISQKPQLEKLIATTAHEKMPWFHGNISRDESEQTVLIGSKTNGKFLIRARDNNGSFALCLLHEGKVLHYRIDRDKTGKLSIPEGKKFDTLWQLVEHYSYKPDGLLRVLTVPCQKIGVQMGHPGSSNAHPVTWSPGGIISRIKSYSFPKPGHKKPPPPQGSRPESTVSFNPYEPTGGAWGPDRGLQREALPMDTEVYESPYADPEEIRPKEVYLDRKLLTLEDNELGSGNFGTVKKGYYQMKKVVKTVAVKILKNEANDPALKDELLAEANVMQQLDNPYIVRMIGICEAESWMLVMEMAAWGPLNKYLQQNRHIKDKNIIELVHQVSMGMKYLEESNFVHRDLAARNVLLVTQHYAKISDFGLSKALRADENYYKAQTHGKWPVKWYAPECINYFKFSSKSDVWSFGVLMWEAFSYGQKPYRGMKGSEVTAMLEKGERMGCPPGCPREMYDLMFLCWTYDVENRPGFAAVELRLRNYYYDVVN

O=C(/C=C/c1ccccc1)O[C@@H]1O[C@H](CO)[C@@H](O)[C@H](O)[C@H]1O
inhibition [1]: Active

O=C(O)/C=C/c1ccccc1
inhibition [2]: Active | inhibition [3]: Active | inhibition [4]: Active | inhibition [5]: inactive | inhibition [6]: Dose-dependent effect | inhibition [7]: Active

COC(=O)/C=C/c1ccc(O[C@@H]2O[C@H](CO)[C@@H](O)[C@H](O)[C@H]2O)cc1
inhibition [2]: Active | inhibition [8]: Active | inhibition [3]: Active | inhibition [4]: Active | inhibition [9]: Active | inhibition [5]: inactive | inhibition [10]: Active | inhibition [6]: Dose-dependent effect | inhibition [7]: Active | inhibition [11]: Active | inhibition [12]: Active

O=C(O)/C=C/c1ccc(O)cc1
inhibition [1]: inactive
